Laboratory results: ChEMBL document CHEMBL1146567, “Isolation and structure of ruprechstyril from Ruprechtia tangarana” (2003)
In brackets after ≈: the same amount, converted by molar mass. Activity calls are given as the source filed them. The calls are words filed in the database; no cut-off is given here.

Key:
[1] = test system: P388; assay: Cytotoxicity against mouse P388 cells; type: functional
[2] = test system: Staphylococcus aureus; assay: Antimicrobial activity against Staphylococcus aureus up to 64 ug/mL by broth microdilution susceptibility assay; type: functional, organism-based
Procedure, shortened: (§1)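 Broth microdilution susceptibility testing. Growth inhibition read-out is reported as the minimum inhibitory concentration, in μg/mL.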

[3] = test system: Streptococcus pneumoniae; assay: Antimicrobial activity against Streptococcus pneumoniae up to 64 ug/mL by broth microdilution susceptibility assay; type: functional, organism-based; procedure, shortened: as §1
[4] = test system: Enterococcus faecalis; assay: Antimicrobial activity against Enterococcus faecalis up to 64 ug/mL by broth microdilution susceptibility assay; type: functional, organism-based; procedure, shortened: as §1
[5] = test system: Micrococcus luteus; assay: Antimicrobial activity against Micrococcus luteus up to 64 ug/mL by broth microdilution susceptibility assay; type: functional, organism-based; procedure, shortened: as §1
[6] = test system: Enterobacter cloacae; assay: Antimicrobial activity against Enterobacter cloacae up to 64 ug/mL by broth microdilution susceptibility assay; type: functional, organism-based; procedure, shortened: as §1
[7] = test system: Escherichia coli; assay: Antimicrobial activity against Escherichia coli up to 64 ug/mL by broth microdilution susceptibility assay; type: functional, organism-based; procedure, shortened: as §1
[8] = test system: Stenotrophomonas maltophilia; assay: Antimicrobial activity against Stenotrophomonas maltophilia up to 64 ug/mL by broth microdilution susceptibility assay; type: functional, organism-based; procedure, shortened: as §1
[9] = test system: Neisseria gonorrhoeae; assay: Antimicrobial activity against Neisseria gonorrhoeae up to 64 ug/mL by broth microdilution susceptibility assay; type: functional, organism-based; procedure, shortened: as §1
[10] = test system: Cryptococcus neoformans; assay: Antimicrobial activity against Cryptococcus neoformans up to 64 ug/mL by broth microdilution susceptibility assay; type: functional, organism-based; procedure, shortened: as §1
[11] = test system: Candida albicans; assay: Antimicrobial activity against Candida albicans up to 64 ug/mL by broth microdilution susceptibility assay; type: functional, organism-based; procedure, shortened: as §1
[12] = test system: Enterococcus faecalis; assay: Antimicrobial activity against Enterococcus faecalis by broth microdilution susceptibility assay; type: functional
Procedure, shortened: (§2)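 Broth microdilution susceptibility testing; the value recorded is the minimum inhibitory concentration of growth, given in μg/mL, and sometimes reported as a range.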

[13] = test system: Micrococcus luteus; assay: Antimicrobial activity against Micrococcus luteus by broth microdilution susceptibility assay; type: functional; procedure, shortened: as §2

SMILES | Activity [1] | Activity [2] | Activity [3] | Activity [4] | Activity [5] | Activity [6] | Activity [7] | Activity [8] | Activity [9] | Activity [10] | Activity [11] | MIC [12] | MIC [13] | EC50 ([1]; read-out: ED50 (the source's name))
COc1c(OC)c2oc(=O)c3cc(O)c(OC)c4oc(=O)c(c1O)c2c43 | inactive | inactive | inactive | inactive | inactive | inactive | inactive | inactive | inactive | inactive | inactive | – | – | –
COc1cc(C)c2c(=O)c3c(O)cc(OC)cc3oc2c1 | inactive | inactive | inactive | inactive | inactive | inactive | inactive | inactive | inactive | inactive | inactive | – | – | –
COC(=O)c1cc(O)cc(OC)c1Oc1cc(C)cc(O)c1C(=O)OC | inactive | inactive | inactive | inactive | inactive | inactive | inactive | inactive | inactive | inactive | inactive | – | – | –
COc1cc(C)c(C(=O)Oc2cc(C)c(C(=O)O)c(OC)c2)c(O)c1 | inactive | inactive | inactive | inactive | inactive | inactive | inactive | inactive | inactive | inactive | inactive | – | – | –
COC(=O)[C@]12Oc3ccc(-c4ccc5c(c4O)C(=O)C4=C(O)C[C@@H](C)[C@H](O)[C@@]4(C(=O)OC)O5)c(O)c3C(=O)C1=C(O)C[C@@H](C)[C@@H]2O [SECALONIC ACID A] | – | – | – | – | – | – | – | – | – | – | – | 32 µg/mL (≈ 50.1 µM) | 4 µg/mL (≈ 6.26 µM) | 3.5 µg/mL (≈ 5.48 µM)
CCCCCc1cc2cc(OC)cc(O)c2c(=O)[nH]1 | inactive | inactive | inactive | inactive | inactive | inactive | inactive | inactive | inactive | inactive | inactive | – | – | –
CC[C@H](/C=C/[C@@H](C)[C@H]1CC[C@H]2[C@@H]3CC=C4C[C@@H](O)CC[C@]4(C)[C@H]3CC[C@]12C)C(C)C | inactive | – | – | – | – | – | – | – | – | – | – | – | – | –
